IDH1 mut inh – IDH1 R132H (human) inhibition | O75874 | IDH1 R132H reductase, diaphorase/resazurin fluorescence, 60 min | inhibition, % at 10 µM | 0.18% of 70,000 active | AID 624101; in the data active = inhibition above about 34%; inconclusive = no clear call, values can overlap the other calls; inactive = below about 11%;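 note: 0% = DMSO and 100% = no enzyme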
Target sequence (O75874 whole entry R132H): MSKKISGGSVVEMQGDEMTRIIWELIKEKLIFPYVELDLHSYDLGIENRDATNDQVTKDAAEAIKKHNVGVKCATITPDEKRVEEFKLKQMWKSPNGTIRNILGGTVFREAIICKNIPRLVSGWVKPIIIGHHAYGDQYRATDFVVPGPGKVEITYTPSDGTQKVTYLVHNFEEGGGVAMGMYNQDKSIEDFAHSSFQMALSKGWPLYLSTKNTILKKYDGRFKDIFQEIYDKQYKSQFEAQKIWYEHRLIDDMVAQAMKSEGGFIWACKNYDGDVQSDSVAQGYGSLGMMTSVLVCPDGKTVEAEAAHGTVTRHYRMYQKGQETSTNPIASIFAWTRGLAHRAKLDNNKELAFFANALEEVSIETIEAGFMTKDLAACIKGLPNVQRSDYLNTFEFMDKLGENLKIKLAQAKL
GASC1 inh – blocks human GASC-1 (KDM4C) demethylase activity. inhibition, % at 12.5 µM. AID 720574. GST-KDM4C 2-372, H3K9me3 peptide, LANCE TR-FRET. Q9H3R0. 0.15% of 96,000 active;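 active = mean replicate inhibition above about 25%, with at least 55% of replicates also reaching it, limit read from the data, passing the limit was not always enough; inconclusive = only one of those two conditions met; inactive = neither condition met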
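System: N-terminal GST-fused human GASC-1 (KDM4C) fragment, residues 2-372; amount: enzyme final amount 10 nM; incubation: reaction 30 min RT, detection step 1 h RT; medium: HEPES buffer, pH 7.5, plus ascorbate; technique: LANCE TR-FRET, Eu antibody, ULight-streptavidin, EDTA, ex 340 nm, em 618/671 nm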
T cruzi growth-1 – blocks T. cruzi growth in NIH3T3 culture; T. cruzi beta-gal in NIH3T3, GalScreen luminescence, 90 h; inhibition, % at 8.34 µM; 5.9% of 77,000 active; AID 624255;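 active = mean inhibition above about 93%, with at least 55% of replicates each passing it, limit read from the data, passing the limit was not always enough; inconclusive = only one of those two conditions holds; inactive = neither condition holds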
T cruzi growth-2 – blocks T. cruzi growth in NIH3T3 host cells. T. cruzi beta-gal in NIH3T3, GalScreen luminescence, 90 h. shares compounds with T cruzi growth-1. AID 651739. 72% of 5,600 active. inhibition, % at 8.35 µM;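 active = mean replicate inhibition above about 95% and at least 55% of replicates individually reaching it, limit read from the data; inconclusive = only one of the two criteria is met; inactive = neither criterion is met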
T cruzi growth-3 – blocks T. cruzi growth in NIH3T3 host cells. T. cruzi beta-gal in NIH3T3, GalScreen luminescence, 90 h. inhibition, % at 2.09 µM. 21% of 5,600 active. shares compounds with T cruzi growth-1;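 active = mean inhibition above about 95%, with at least 55% of replicates also reaching it, limit read from the data; inconclusive = meets just one of the two conditions; inactive = meets neither condition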;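 note: plate controls were neutral control median for no effect and positive control median for full effect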
3T3 cytotox – NIH/3T3 (mouse) viability loss; shares compounds with T cruzi growth-1; NIH/3T3 viability, CellTiter-Glo ATP luminescence, 90 h; cytotoxicity (signal decrease), % at 8.35 µM; 14% of 5,600 active;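 active = mean signal decrease across replicates above about 35% based on untreated-well scatter, with enough replicates individually passing, limit read from the data; inconclusive = no rule stated though some were filed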;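 note: 0% = median of neutral control wells and 100% = median of positive control wells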
NIH3T3 tox 2 – kills mouse NIH/3T3 fibroblasts | shares compounds with T cruzi growth-1 | 56% of 5,600 active | NIH/3T3 viability, CellTiter-Glo ATP luminescence, 90 h | AID 651744 | inhibition, % at 24.9 µM;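 active = mean loss of cell viability signal at or above a set limit, and enough replicates individually reaching it; inconclusive = meets only the mean limit or only the replicate share; inactive = meets neither condition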;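 note: 0% = median of neutral control wells and 100% = median of positive control wells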
* = called active by the depositor; u = inconclusive; x = not tested or not shown; ! = a repeat was not active. Shown is part of a subset that was picked to be rich in hits.

SMILES	IDH1 mut inh	GASC1 inh	T cruzi growth-1	T cruzi growth-2	T cruzi growth-3	3T3 cytotox	NIH3T3 tox 2
O=C(CC1CC1)N1CC[C@@H]2[C@H]1c1cc(-c3ccc(F)cc3)ccc1N[C@@H]2CO	x	0	103*	102*	101*	-8	82*
O=C(Nc1cccc(F)c1)N1CCCCN2[C@H](C1)[C@@H](c1ccc(C#Cc3ccccc3)cc1)[C@@H]2CO	x	-1	78	x	x	x	x
CCOc1ccccc1OCC(=O)Nc1cc(Cl)ccc1OC	0	x	x	x	x	x	x
Cc1ccc(S(=O)(=O)Nc2ccc3c(c2)C(=O)N([C@@H](C)CO)C[C@@H](C)[C@@H](CN(C)S(=O)(=O)c2ccc(Cl)cc2)OCCCC[C@H](C)O3)cc1	0	0	133*	107*	109*	-36	2
C[C@H](CO)N1C[C@H](C)[C@H](CN(C)Cc2ccccc2)Oc2cc(C#Cc3ccccn3)ccc2S1(=O)=O	0	-6	107*	109*	90	4	-7
C[C@@H]1CN([C@H](C)CO)S(=O)(=O)c2ccc(C#Cc3cccc(F)c3)cc2O[C@H]1CN(C)C	0	x	67	x	x	x	x
O=C(Cc1ccccc1)N1CC[C@@H]2[C@H]1c1cc(-c3ccc(F)cc3)ccc1N[C@@H]2CO	x	2	34	x	x	x	x
C[C@H]1CN([C@@H](C)CO)C(=O)Cc2cc(NC(=O)Nc3ccc(C(F)(F)F)cc3)ccc2O[C@H]1CN(C)Cc1ccc(C(=O)Nc2ccccc2N)cc1	x	9	80	x	x	x	x
OC[C@@H]1[C@H](c2ccc(-c3ccccc3)cc2)[C@H]2CN(Cc3cncnc3)CCCCN12	x	1	101*	u	80	13	53*
CC(C)CC#Cc1ccc2c(c1)O[C@@H](CN(C)Cc1ccc3c(c1)OCO3)[C@H](C)CN([C@@H](C)CO)S2(=O)=O	-1	x	72	x	x	x	x
C[C@@H]1CCCCO[C@@H](CN(C)C(=O)CCC(F)(F)F)[C@@H](C)CN([C@H](C)CO)C(=O)c2cc(N(C)C)ccc2O1	-3	2	99*!	61	10	1	-52
C[C@@H]1CN([C@@H](C)CO)C(=O)c2cc(NC(=O)NC3CCCCC3)ccc2O[C@@H](C)CCCCO[C@@H]1CN(C)CC1CCCCC1	0	2	75	x	x	x	x
Cc1ccc(S(=O)(=O)Nc2ccc3c(c2)C(=O)N([C@@H](C)CO)C[C@H](C)[C@@H](CN(C)S(=O)(=O)c2ccc(Cl)cc2)OCCCC[C@@H](C)O3)cc1	2	0	74	x	x	x	x
CO[C@H]1CN(C)C(=O)c2cc(NC(=O)C3CC3)ccc2OC[C@@H](C)N(C(=O)c2ccccc2)C[C@@H]1C	0	1	x	x	x	x	x
CN(C)C(=O)c1ccc(-c2ccc([C@H]3[C@H]4CN(C(=O)C5CCCC5)CC(=O)N4[C@H]3CO)cc2)cc1	x	1	x	x	x	x	x
COc1ccc(NC(=O)N2CCCCN3[C@H](C2)[C@H](c2ccc(C4=CCCCC4)cc2)[C@@H]3CO)cc1	x	0	110*	114*	42	7	94*
C[C@@H]1CN([C@@H](C)CO)S(=O)(=O)c2ccc(/C=C/c3ccccc3)cc2O[C@H]1CN(C)C(=O)c1ccc2c(c1)OCO2	4	x	118*	105*	85	42*	59*
CCCNC(=O)N1CC2(CN(S(=O)(=O)CC)C2)c2c([nH]c3cc(OC)ccc23)[C@H]1CO	x	0	x	x	x	x	x
O=C(C1CC1)N1CC[C@@H]2[C@H](CO)Nc3ccc(-c4ccc(F)cc4)cc3[C@@H]21	x	-2	42	x	x	x	x
COc1ccccc1C(=O)Nc1ccc2c(c1)C(=O)N(C)[C@H]1CC[C@H](CC(=O)Nc3cccc(C(C)C)c3)O[C@@H]1CO2	x	0	u	106*	68	30	23
COc1ccccc1C#Cc1ccc2c(c1)[C@H]1[C@H](CCN1C(=O)c1cccc(F)c1)[C@H](CO)N2	x	-1	u	101*	87	33	104*
CCNC(=O)C[C@@H]1CC[C@H]2[C@H](COc3ccc(NC(=O)c4ccccc4Cl)cc3C(=O)N2C)O1	x	0	20	x	x	x	x
C[C@@H]1CN([C@@H](C)CO)C(=O)Cc2cc(NC(=O)C3CCCCC3)ccc2O[C@@H]1CN(C)C(=O)NC1CCCCC1	1	0	9	x	x	x	x
O=C(NCC[C@H]1CC[C@@H](NS(=O)(=O)c2cccc(F)c2)[C@H](CO)O1)C1CC1	0	-3	-54	x	x	x	x
N#Cc1ccc(-c2ccc3c(c2)[C@@H]2[C@@H](CCN2S(=O)(=O)c2ccccc2F)[C@@H](CO)N3)cc1	x	-1	32	x	x	x	x
SMILES	IDH1 mut inh	GASC1 inh	T cruzi growth-1	T cruzi growth-2	T cruzi growth-3	3T3 cytotox	NIH3T3 tox 2
CC(C)c1cn(CC[C@@H]2CC[C@@H](NC(=O)C3CCCCC3)[C@H](CO)O2)nn1	0	0	x	x	x	x	x
COc1ccc(C#Cc2ccc3c(c2)O[C@@H](CN(C)C(=O)NC2CCCCC2)[C@@H](C)CN([C@H](C)CO)S3(=O)=O)cc1	0	-5	u	95*	113*	-11	18
Cc1ccc(S(=O)(=O)Nc2ccc3c(c2)C(=O)N([C@@H](C)CO)C[C@H](C)[C@@H](CN(C)S(=O)(=O)c2ccc(F)cc2)OCCCC[C@H](C)O3)cc1	0	1	x	x	x	x	x
Cc1ccc(S(=O)(=O)N(C)C[C@H]2OCCCC[C@@H](C)Oc3ccc(NS(=O)(=O)c4ccc(Cl)cc4)cc3C(=O)N([C@@H](C)CO)C[C@@H]2C)cc1	x	0	99*	98*	119*	-20	-2
CCC(=O)N1CCCCN2[C@H](CO)[C@H](c3ccc(C#CCOC)cc3)[C@H]2C1	x	-1	64	x	x	x	x
CCS(=O)(=O)N1[C@H](C#N)[C@@H](c2ccc(C3=CCCCC3)cc2)[C@H]1CO	x	0	x	x	x	x	x
OC[C@@H]1[C@H](c2ccc(-c3ccccc3F)cc2)[C@H]2CN(Cc3cncnc3)CCCCN12	x	1	110*	100*	89	22	38*
C[C@@H]1CN([C@@H](C)CO)C(=O)c2cc(NC(=O)Nc3ccc4c(c3)OCO4)ccc2O[C@@H](C)CCCCO[C@H]1CN(C)C(=O)C1CCCCC1	x	2	96	x	x	x	x
CN1C(=O)c2cc(NC(=O)c3ccc(F)c(F)c3)ccc2OC[C@H]2O[C@H](CC(=O)N[C@@H]3CCN(Cc4ccccc4)C3)CC[C@@H]21	x	1	93	x	x	x	x
COc1cccc(NC(=O)N(C)C[C@@H]2Oc3ncc(C#Cc4ccncc4)cc3C(=O)N([C@H](C)CO)C[C@@H]2C)c1	x	1	x	x	x	x	x
C[C@H](CO)N1C[C@H](C)[C@H](CN(C)C(=O)c2cccc(F)c2)Oc2cc(C#CC3CC3)ccc2S1(=O)=O	-1	0	x	x	x	x	x
CCCNC(=O)C[C@@H]1CC[C@@H]2[C@H](COC[C@H](O)CN2C(=O)c2cccnc2)O1	x	-3	3	x	x	x	x

Compound activity from PubChem BioAssay.
